According to ChEMBL document CHEMBL5705897, “Characterization of WZ4003 and HTH-01-015 as selective inhibitors of the LKB1-tumour-suppressor-activated NUAK kinases” (Biochem J, 2014):
Activity calls are given as the source filed them. No cut-off for these calls is given here.

Columns and labels:
[1] = biological target: T1, Aurora kinase A (Homo sapiens) (UniProt O14965); test: Inhibition of recombinant human N-terminal Hi6-tagged Aurora A (2 to 403 residues) expressed in Escherichia coli 1 uM using LRRLSLGLRRLSLGLRRLSLGLRRLSLG as substrate incubated for 30 mins in presence of [gamma-33P]ATP by filter binding method
T1 sequence (whole entry): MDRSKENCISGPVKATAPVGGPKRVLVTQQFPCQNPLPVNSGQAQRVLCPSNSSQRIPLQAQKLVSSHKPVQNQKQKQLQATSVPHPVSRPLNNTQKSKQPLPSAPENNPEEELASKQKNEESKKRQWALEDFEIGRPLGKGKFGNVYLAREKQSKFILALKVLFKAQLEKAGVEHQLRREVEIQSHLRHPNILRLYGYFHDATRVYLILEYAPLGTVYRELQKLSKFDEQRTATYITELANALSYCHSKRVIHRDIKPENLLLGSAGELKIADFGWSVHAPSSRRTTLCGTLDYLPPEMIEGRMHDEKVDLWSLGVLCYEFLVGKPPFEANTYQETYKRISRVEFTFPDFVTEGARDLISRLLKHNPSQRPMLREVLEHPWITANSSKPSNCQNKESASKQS
How it was run: (§1)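 Screened at the International Centre for Protein Kinase Profiling against a 140-kinase panel, with inhibitor at 0.1 or 1 μM; activity expressed as percentage of DMSO control reactions, mean of triplicate reactions.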

[2] = biological target: Tyrosine-protein kinase JAK2 (Homo sapiens) (UniProt O60674); test: Inhibition of JAK2 (unknown origin) activity at 1 uM relative to control; how it was run: as §1
[3] = biological target: Aurora kinase B (Homo sapiens) (UniProt Q96GD4); test: Inhibition of recombinant human N-terminal His6-tagged Aurora B (1 to 344 residues) expressed in Escherichia coli at 1 uM using LRRLSLGLRRLSLGLRRLSLGLRRLSLG as substrate incubated for 30 mins in presence of [gamma-33P]ATP by filter binding method; how it was run: as §1
[4] = biological target: Tyrosine-protein kinase ABL1 (Homo sapiens) (UniProt P00519); test: Inhibition of recombinant human N-terminal GST-tagged ABL (118 to 535 residues) expressed in Escherichia coli co-expressed with His-tagged YopH at 1 uM using EAIYAAPFAKKK as substrate incubated for 30 mins in presence of [gamma-33P]ATP by filter binding method
How it was run: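 Run within a 140-kinase specificity panel at the International Centre for Protein Kinase Profiling. Compounds were dissolved in DMSO and tested in vitro at 0.1 or 1 μM. Activity is expressed as percentage of kinase activity in DMSO control reactions, as the mean ± S.D. of triplicate reactions.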

[5] = biological target: NUAK family SNF1-like kinase 2 (Homo sapiens) (UniProt Q9H093); test: Inhibition of GST-tagged NUAK2 (unknown origin) expressed in HEK293 cells using ALNRTSSDSALHRRR as substrate incubated for 30 mins in presence of [gamma-32P]-ATP by Cerenkov counting method; assay type: cell-based
How it was run: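 GST–NUAK2 purified on glutathione–Sepharose from HEK-293 cells 36–48 h after transient transfection; 100 ng enzyme in 50 mM Tris/HCl pH 7.5, 0.1 mM EGTA, 10 mM magnesium acetate, 200 μM Sakamototide, 0.1 mM [γ-32P]ATP, inhibitor in DMSO; 30 min at 30 °C, stopped with 25 mM EDTA, spotted on P81, Cerenkov counted; triplicate; IC50 by non-linear regression versus DMSO control.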

[6] = biological target: T2, NUAK family SNF1-like kinase 1 (Homo sapiens) (UniProt O60285); test: Inhibition of NUAK1 in HEK293 cells assessed as reduction in MYPT1 phosphorylation at Ser445 residue at 0.1 to 10 uM incubated for 16 hrs by immunoblot analysis; assay type: cell-based; conditions: dose 0.1-10 µM
T2 sequence (whole entry): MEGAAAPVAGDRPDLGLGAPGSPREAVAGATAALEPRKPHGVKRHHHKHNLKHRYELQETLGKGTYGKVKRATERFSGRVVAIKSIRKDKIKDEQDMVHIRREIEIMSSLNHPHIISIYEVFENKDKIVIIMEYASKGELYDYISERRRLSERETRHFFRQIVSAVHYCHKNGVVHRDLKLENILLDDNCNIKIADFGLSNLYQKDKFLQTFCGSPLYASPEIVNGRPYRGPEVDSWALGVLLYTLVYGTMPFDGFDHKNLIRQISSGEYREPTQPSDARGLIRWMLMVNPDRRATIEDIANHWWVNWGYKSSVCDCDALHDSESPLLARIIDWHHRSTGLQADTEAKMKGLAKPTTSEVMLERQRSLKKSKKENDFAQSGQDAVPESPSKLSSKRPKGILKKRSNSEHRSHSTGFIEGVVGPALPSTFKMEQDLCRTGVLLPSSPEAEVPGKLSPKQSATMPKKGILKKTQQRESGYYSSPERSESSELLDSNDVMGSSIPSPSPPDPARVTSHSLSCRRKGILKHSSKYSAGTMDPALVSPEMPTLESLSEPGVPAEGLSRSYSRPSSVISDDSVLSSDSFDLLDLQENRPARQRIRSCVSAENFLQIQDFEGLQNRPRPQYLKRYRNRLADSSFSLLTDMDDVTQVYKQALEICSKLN
How it was run: (§2)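 HEK-293 cells exposed to inhibitor or DMSO for 16 h; medium replaced by EDTA-PBS dissociation buffer with the same inhibitor concentration to induce detachment (gentle tapping, 70 g, 3 min); cells lysed at once; MYPT1 immunoprecipitated from 0.5 mg lysate, blotted for p-Ser445 and total MYPT1; repeated three times.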

[7] = biological target: AMPK alpha1/beta2/gamma1 (Homo sapiens) (UniProt O43741+P54619+Q13131); test: Inhibition of recombinant N-terminal His6-tagged human AMPKalpha1 (11 to 559 residues)/AMPKbeta2 (1 to 272 residues)/AMPKgamma1 (1 to 331 residues) expressed in baculovirus infected Sf21 cells at 1 uM using SAMS as substrate incubated for 30 mins in presence of [gamma-33P]ATP by filter binding method; how it was run: as §1
[8] = biological target: Serine/threonine-protein kinase BRSK1 (Homo sapiens) (UniProt Q8TDC3); test: Inhibition of recombinant human N-terminal His6-tagged BRSK1 (2 to 778 residues) expressed in baculovirus infected Sf21 cells at 1 uM using KKLNRTLSFAEPG as substrate incubated for 30 mins in presence of [gamma-33P]ATP by filter binding method; how it was run: as §1
[9] = biological target: Serine/threonine-protein kinase MARK1 (Homo sapiens) (UniProt Q9P0L2); test: Inhibition of recombinant human N-terminal His6-tagged MARK1 (2 to 795 residues) expressed in baculovirus infected Sf21 cells at 1 uM using KKKVSRSGLYRSPSMPENLNRPR as substrate incubated for 30 mins in presence of [gamma-33P]ATP by filter binding method; how it was run: as §1
[10] = biological target: MAP/microtubule affinity-regulating kinase 3 (Homo sapiens) (UniProt P27448); test: Inhibition of recombinant human N-terminal His6-tagged MARK3 (2 to 729 residues) expressed in baculovirus infected Sf21 cells at 1 uM using CHKtide as substrate incubated for 30 mins in presence of [gamma-33P]ATP by filter binding method; how it was run: as §1
[11] = biological target: High affinity nerve growth factor receptor (Homo sapiens) (UniProt P04629); test: Inhibition of recombinant human N-terminal His6-tagged TrkA (441 to 760 residues) expressed in baculovirus infected Sf21 cells assessed as remaining activity at 1 uM using Poly(Glu,Tyr) as substrate incubated for 30 mins in presence of [gamma-33P]ATP by filter binding method relative to control; how it was run: as §1
MEF [12] = test: Inhibition of NUAK1 in NUAK1+/+ MEF cells assessed as reduction in MYPT1 phosphorylation at Ser445 residues at 10 uM after 16 hrs by immunoblot analysis; assay type: cell-based; conditions: Mus musculus
How it was run: (§3)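 U2OS cells or NUAK1+/+ MEFs treated with or without 10 μM inhibitor for 16 h, then 20 min in EDTA-PBS dissociation buffer with 10 μM inhibitor or DMSO; detached by tapping and 70 g 3 min spin, lysed immediately and immunoblotted for MYPT1 p-Ser445; three separate experiments.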

[13] = biological target: T2, NUAK family SNF1-like kinase 1 (Homo sapiens); test: Inhibition of NUAK1 in human U2OS cells assessed as reduction in MYPT1 phosphorylation at Ser445 residues at 10 uM after 16 hrs by immunoblot analysis; assay type: cell-based; how it was run: as §3
MEF [14] = test: Inhibition of cell migration in NUAK1+/+ MEF cells at 10 uM pre incubated for 1 hr followed by overnight incubation and measured after 15 to 20 hrs by microscopic based wound healing assay; assay type: functional; conditions: Mus musculus
How it was run: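 Wound healing: equal MEF numbers loaded into both chambers of inserts with a 500 μm gap, inhibitor (10 μM) added 1 h before; after overnight at 37 °C, 5% CO2 insert removed and gap closure filmed by time-lapse microscopy every 2 min over 15–20 h; triplicate.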

MEF [15] = test: Antiproliferative activity against NUAK1+/+ MEF cells assessed as reduction in cell viability at 10 uM after 5 days by CellTiter 96 non-radioactive cell proliferation assay; assay type: functional, cell-based; conditions: Mus musculus, time 5.0 day
How it was run: (§4)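 Colorimetric CellTiter 96 AQueous proliferation assay in 96-well format; 2000 cells/well seeded for U2OS, 3000 cells/well for MEFs; grown 5 days with or without 10 μM inhibitor; run in triplicate. Inhibitors dissolved in DMSO, final DMSO in medium ≤1%. MEFs cultured in DMEM/10% FBS, glutamine, non-essential amino acids, sodium pyruvate.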

[16] = biological target: T2, NUAK family SNF1-like kinase 1 (Homo sapiens); test: Inhibition of NUAK1 in HEK293 cells assessed as reduction in MYPT1 phosphorylation at Ser445 residue at 10 uM incubated for 16 hrs by immunoblot analysis; assay type: cell-based; how it was run: as §2
U2OS [17] = test: Inhibition of cell invasion in human U2OS cells at 10 uM incubated for 16 hrs by matrigel based transwell assay; assay type: functional
How it was run: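 Growth-factor-reduced Matrigel Transwell invasion: U2OS cells serum-deprived 2 h, detached, 2.5×10^5 cells in DMEM/1% BSA added to upper chambers in triplicate, DMEM/10% FBS as chemoattractant below; 16 h at 37 °C, 5% CO2 with or without 10 μM inhibitor in both compartments; cells on lower filter face fixed, stained, imaged ×10 and counted; mean ± S.D.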

U2OS [18] = test: Antiproliferative activity against human U2OS cells assessed as reduction in cell viability at 10 uM after 5 days by CellTiter 96 non-radioactive cell proliferation assay; assay type: functional, cell-based; conditions: time 5.0 day; how it was run: as §4
[19] = biological target: T2, NUAK family SNF1-like kinase 1 (Homo sapiens); test: Inhibition of NUAK1 (unknown origin) expressed in HEK293 cells assessed as reduction in MYPT1 phosphorylation at Ser445 residue at 30 uM incubated for 16 hrs by immunoblot analysis; assay type: cell-based
How it was run: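 HEK-293 Flp/In T-Rex cells stably expressing HA–NUAK1 or HA–NUAK1[A195T] (doxycycline 0.1 μg/ml, 16–24 h to induce) treated with inhibitor 16 h, then detached in EDTA-PBS dissociation buffer containing the same inhibitor concentration, tapped and spun 70 g 3 min; lysed, endogenous MYPT1 immunoprecipitated from 0.5 mg lysate and immunoblotted for p-Ser445 and total MYPT1; three separate experiments.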

Chain of NUAK family SNF1-like kinase 2 (Homo sapiens) (Q9H093 whole entry): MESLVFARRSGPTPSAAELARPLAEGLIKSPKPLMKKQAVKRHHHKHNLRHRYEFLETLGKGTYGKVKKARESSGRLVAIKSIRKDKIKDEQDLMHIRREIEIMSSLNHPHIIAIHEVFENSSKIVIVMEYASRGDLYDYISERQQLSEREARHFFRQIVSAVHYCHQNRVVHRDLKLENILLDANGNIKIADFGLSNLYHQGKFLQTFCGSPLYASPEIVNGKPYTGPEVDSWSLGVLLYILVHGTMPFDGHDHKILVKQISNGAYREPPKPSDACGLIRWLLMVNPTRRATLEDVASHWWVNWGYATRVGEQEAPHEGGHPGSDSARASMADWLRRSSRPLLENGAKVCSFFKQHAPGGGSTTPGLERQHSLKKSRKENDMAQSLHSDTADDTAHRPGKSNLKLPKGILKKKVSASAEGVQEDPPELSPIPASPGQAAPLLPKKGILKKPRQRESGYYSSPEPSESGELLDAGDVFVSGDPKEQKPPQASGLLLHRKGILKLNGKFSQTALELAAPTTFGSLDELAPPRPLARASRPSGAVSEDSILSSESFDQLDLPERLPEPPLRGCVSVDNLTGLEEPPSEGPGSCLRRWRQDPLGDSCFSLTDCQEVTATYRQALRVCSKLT
Chain of Aurora kinase B (Homo sapiens) (Q96GD4 whole entry, the tested form may be a part): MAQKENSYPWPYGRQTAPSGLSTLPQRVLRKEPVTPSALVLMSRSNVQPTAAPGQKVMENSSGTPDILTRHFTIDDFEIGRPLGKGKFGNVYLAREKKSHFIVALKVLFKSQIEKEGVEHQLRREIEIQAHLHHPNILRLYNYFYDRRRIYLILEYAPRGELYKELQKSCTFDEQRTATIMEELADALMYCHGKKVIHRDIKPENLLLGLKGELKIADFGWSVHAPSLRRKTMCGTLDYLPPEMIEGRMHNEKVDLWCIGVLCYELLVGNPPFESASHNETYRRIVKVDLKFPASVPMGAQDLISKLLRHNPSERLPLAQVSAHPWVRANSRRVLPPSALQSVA
Chain of Tyrosine-protein kinase ABL1 (Homo sapiens) (P00519 whole entry, the tested form may be a part): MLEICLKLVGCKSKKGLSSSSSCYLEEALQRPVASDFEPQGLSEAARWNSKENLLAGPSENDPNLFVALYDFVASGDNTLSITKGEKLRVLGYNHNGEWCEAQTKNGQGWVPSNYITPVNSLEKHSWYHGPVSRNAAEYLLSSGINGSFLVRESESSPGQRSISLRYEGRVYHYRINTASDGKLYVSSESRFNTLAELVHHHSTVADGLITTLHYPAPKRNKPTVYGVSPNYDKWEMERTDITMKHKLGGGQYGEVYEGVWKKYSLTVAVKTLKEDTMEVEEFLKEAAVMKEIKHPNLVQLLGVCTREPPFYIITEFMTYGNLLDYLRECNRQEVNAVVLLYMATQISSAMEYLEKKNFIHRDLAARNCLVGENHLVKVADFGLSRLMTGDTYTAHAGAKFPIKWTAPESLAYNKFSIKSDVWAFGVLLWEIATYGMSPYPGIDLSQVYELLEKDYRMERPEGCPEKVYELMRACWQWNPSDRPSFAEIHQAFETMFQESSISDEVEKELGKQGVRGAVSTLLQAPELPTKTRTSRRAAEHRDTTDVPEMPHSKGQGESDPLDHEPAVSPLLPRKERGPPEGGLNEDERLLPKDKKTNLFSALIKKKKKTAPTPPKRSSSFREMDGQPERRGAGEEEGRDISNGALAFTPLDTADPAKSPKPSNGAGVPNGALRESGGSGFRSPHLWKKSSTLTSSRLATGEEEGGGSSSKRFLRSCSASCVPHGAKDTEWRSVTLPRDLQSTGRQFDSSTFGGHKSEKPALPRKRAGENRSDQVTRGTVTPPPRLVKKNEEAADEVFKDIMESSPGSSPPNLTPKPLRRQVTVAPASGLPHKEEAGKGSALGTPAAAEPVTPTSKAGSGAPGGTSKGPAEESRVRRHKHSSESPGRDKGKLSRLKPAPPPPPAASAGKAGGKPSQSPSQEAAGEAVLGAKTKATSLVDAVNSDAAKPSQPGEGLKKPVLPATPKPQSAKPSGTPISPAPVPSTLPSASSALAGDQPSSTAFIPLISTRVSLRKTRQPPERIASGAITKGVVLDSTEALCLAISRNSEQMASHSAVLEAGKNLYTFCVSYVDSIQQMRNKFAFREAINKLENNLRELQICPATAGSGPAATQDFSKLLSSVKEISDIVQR
Chain of Tyrosine-protein kinase JAK2 (Homo sapiens) (O60674 whole entry, the tested form may be a part): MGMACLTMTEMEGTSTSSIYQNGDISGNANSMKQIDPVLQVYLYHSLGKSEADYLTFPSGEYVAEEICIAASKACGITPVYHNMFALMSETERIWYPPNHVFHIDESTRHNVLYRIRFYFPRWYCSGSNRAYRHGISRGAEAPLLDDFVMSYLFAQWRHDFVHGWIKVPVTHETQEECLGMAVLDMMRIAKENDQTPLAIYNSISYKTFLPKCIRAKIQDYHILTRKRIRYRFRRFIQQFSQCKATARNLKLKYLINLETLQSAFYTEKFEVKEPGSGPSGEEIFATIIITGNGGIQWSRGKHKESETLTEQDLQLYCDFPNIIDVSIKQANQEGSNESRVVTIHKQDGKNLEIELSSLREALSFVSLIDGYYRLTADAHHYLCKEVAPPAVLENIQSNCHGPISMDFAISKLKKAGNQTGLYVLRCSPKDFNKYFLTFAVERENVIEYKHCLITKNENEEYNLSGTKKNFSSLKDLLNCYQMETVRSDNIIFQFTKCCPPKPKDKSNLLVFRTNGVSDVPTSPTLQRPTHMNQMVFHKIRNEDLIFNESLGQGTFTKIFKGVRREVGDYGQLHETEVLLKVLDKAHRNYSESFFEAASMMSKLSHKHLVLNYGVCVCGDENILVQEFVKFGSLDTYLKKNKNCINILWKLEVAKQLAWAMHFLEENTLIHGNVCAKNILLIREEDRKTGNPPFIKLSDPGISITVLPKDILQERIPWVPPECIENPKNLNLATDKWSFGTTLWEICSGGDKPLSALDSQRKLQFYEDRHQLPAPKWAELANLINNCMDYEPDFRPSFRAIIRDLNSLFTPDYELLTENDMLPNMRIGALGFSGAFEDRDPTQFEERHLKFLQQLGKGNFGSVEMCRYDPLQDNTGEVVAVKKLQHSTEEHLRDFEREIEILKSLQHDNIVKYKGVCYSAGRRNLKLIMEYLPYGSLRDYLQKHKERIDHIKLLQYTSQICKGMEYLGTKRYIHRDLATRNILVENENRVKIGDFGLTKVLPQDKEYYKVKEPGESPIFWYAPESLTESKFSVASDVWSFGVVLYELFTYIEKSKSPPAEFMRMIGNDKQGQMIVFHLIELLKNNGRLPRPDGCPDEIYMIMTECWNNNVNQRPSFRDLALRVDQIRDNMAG
Chain of Serine/threonine-protein kinase BRSK1 (Homo sapiens) (Q8TDC3 whole entry, the tested form may be a part): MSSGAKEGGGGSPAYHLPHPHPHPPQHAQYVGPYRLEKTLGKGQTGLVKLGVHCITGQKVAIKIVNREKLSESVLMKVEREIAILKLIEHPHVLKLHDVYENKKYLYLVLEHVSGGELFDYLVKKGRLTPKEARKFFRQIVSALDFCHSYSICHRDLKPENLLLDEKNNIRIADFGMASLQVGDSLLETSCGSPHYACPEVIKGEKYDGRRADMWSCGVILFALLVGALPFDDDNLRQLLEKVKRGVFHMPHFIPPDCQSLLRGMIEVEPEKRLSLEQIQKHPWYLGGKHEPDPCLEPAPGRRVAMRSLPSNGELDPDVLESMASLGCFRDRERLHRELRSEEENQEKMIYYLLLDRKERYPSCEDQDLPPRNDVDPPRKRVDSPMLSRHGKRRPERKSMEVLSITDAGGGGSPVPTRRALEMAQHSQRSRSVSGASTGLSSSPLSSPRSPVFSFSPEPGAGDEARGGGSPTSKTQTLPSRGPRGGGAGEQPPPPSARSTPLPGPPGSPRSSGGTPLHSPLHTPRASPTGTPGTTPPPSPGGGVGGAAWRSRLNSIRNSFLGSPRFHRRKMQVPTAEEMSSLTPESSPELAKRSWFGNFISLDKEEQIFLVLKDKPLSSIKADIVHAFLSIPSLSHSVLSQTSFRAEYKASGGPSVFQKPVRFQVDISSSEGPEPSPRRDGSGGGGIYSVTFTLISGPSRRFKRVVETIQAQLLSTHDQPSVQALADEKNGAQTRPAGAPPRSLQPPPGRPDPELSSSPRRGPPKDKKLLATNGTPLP
Chain of Serine/threonine-protein kinase MARK1 (Homo sapiens) (Q9P0L2 whole entry, looked up, the tested form may be a part): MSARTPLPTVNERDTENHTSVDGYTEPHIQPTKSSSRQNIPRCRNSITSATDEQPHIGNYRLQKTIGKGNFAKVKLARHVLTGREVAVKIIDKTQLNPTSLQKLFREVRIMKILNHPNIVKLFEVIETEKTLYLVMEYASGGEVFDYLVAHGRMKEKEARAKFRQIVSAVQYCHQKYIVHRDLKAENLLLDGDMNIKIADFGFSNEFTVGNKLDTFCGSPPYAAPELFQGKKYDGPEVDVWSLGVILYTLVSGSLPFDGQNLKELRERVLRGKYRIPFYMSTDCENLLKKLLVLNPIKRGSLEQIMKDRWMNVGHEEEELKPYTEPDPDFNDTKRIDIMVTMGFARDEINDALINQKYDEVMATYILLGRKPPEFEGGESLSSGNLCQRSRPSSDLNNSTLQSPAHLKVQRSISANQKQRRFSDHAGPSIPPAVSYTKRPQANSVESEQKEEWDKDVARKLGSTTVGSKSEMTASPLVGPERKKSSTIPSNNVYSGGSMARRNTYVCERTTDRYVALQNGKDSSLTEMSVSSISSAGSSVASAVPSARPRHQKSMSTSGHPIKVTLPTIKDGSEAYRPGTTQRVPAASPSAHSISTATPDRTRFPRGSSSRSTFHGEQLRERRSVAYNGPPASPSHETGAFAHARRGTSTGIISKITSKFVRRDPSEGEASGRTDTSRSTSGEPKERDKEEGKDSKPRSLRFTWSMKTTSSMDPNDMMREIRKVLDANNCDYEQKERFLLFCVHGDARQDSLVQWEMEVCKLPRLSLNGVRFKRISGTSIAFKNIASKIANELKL

Structure (SMILES) | inhibition [1] | inhibition [2] | inhibition [3] | inhibition [4] | inhibition [5] | inhibition [6] | inhibition [7] | inhibition [8] | inhibition [9] | inhibition [10] | Activity [11] | inhibition (MEF [12]) | inhibition [13] | inhibition (MEF [14]) | inhibition (MEF [15]) | inhibition [16] | inhibition (U2OS [17]) | inhibition (U2OS [18]) | inhibition [19]
CN1C(=O)c2cc3ccccc3cc2N(C)c2nc(Nc3cnn(C4CCNCC4)c3)ncc21 | Active | Active | Active | Active | inactive | Active | – | – | – | – | – | – | – | – | – | – | – | – | –
CN1C(=O)c2ccccc2N(C)c2nc(Nc3cnn(C4CCNCC4)c3)ncc21 | Active | Active | Active | Active | inactive | Active | Active | Active | Active | Active | – | – | – | – | – | – | – | – | –
Cc1nc(Nc2cnn(C3CCNCC3)c2)nc2c1N(C)C(=O)c1cc3ccccc3cc1N2C | – | – | – | – | – | – | – | – | – | – | 82% | Active | Active | Active | Active | Active | Active | Active | Active
